From ChEMBL document CHEMBL1687739 (Antimicrob Agents Chemother, 2009)
Calls of active or inactive are those of the source. The calls are words filed in the database; no cut-off is given here.

Legend:
[1] = Selectivity index, CC50 for rat L-6 cells to IC50 for erythrocytic stage of chloroquine - and pyrimethamine-resistant Plasmodium falciparum K1; type: functional
Method in brief: (§1)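 K1 erythrocytic stages were cultured in hypoxanthine-free RPMI 1640 with Albumax, A+ RBC at 2.5% hematocrit and 0.3% parasitemia. DMSO stocks were 10 mg/ml; seven twofold dilutions covered 5 to 0.156 μg/ml. Plates were held at 37°C in 4% CO2/3% O2/93% N2 for 48 h, then 0.5 μCi [3H]hypoxanthine was added for 24 h and scintillation counted. IC50 from sigmoidal curves. SI = L-6 CC50/IC50.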

Plasmodium falciparum = experiment: Antiplasmodial activity against erythrocytic stage of chloroquine - and pyrimethamine-resistant Plasmodium falciparum K1 assessed as [3H]hypoxanthine incorporation after 48 hrs; type: functional, organism-based; method in brief: as §1
Trypanosoma cruzi = experiment: Antitrypanosomal activity against Trypanosoma cruzi Tulahuen C2C4 trypomastigote after 48 hrs; type: functional, organism-based; conditions: Tulahuen C2C4, 48 h
Method in brief: (§2)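 T. cruzi Tulahuen C2C4 (LacZ) trypomastigotes, 5,000/well, were added to rat L-6 myoblasts seeded 24 h earlier in RPMI 1640 with 10% FBS. After 48 h the medium was replaced with seven threefold drug dilutions (90 to 0.123 μg/ml) and incubated 96 h. CPRG-Nonidet was added and read at 540 nm after 2–6 h to give IC50. Duplicates, assay repeated at least once. SI = L-6 CC50/parasite IC50.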

Leishmania donovani = experiment: Antileishmanial activity against Leishmania donovani MHOM/ET/67/L82 amastigote after 72 hrs; type: functional, organism-based; conditions: MHOM/ET/67/L82, 72 h
Method in brief: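 Axenic amastigotes were grown at 37°C under 5% CO2 in SM medium, pH 5.4, with 10% heat-inactivated FBS. 10^5 per well were exposed 72 h to serial dilutions (30 to 0.041 μg/ml). Alamar Blue was added for 2 h, then fluorescence read at ex 536/em 588 nm as % of control. IC50 came from sigmoidal curves. Duplicates, repeated at least once.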

[2] = Cytotoxicity against rat L6 cells after 72 hrs by microplate alamar blue assay; type: cell-based
Method in brief: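 Rat skeletal myoblast L-6 cells, 4 × 10^4/well in RPMI 1640 with L-glutamine and 10% FBS, were given seven threefold dilutions (90 to 0.123 μg/ml) for 72 h. Alamar Blue was added for 2 h and fluorescence read at ex 536/em 588 nm. Tested in duplicate, assay repeated at least once.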

[3] = Selectivity index, CC50 for rat L-6 cells to IC50 for Trypanosoma brucei rhodesiense ST1B900 trypomastigote […]; type: functional
Method in brief: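 Bloodstream-form STIB900, 10^4/well in supplemented MEM with 15% heat-inactivated horse serum, were exposed to seven threefold dilutions (90 to 0.123 μg/ml) for 72 h at 37°C, 5% CO2. Alamar Blue was added for 2–4 h, then fluorescence read at ex 536/em 588 nm. SI = L-6 CC50/IC50. Duplicates, repeated at least once.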

[4] = Selectivity index, CC50 for rat L-6 cells to IC50 for Trypanosoma cruzi Tulahuen C2C4 trypomastigote; type: functional; method in brief: as §2
[5] = system: Trypanosoma brucei rhodesiense; experiment: Antitrypanosomal activity against Trypanosoma brucei rhodesiense ST1B900 trypomastigote infected in NMR1 mouse assessed as survival of mouse at 50 mg/kg, ip administered on day 3 post infection for 4 days; type: functional, organism-based; parameters: dose 50 mg/kg

Compound | Selectivity Index [1] | IC50 (Plasmodium falciparum) | IC50 (Trypanosoma cruzi) | IC50 (Leishmania donovani) | CC50 at 72 h [2] | Selectivity Index [3] | Selectivity Index [4] | Activity [5]
CCC(=O)N(CCCCCCCCN/C(=N/C(=O)OC(C)(C)C)NC(=O)OC(C)(C)C)C1CCN(CCc2ccccc2)CC1 | 35 | 0.6 µM | 12.3 µM | 14.8 µM | 21.5 µM |  |  | 
CC(C)(C)OC(=O)NCCCCCCCCCCCCNC1CCN(CCc2ccccc2)CC1 | 25 | 0.32 µM | 3.16 µM | 17.8 µM | 8.2 µM | 52 | <3 | 
CCCCCCCCCCCCCCCCOP(=O)([O-])OCC[N+](C)(C)C [MILTEFOSINE] |  |  |  | 0.205 µM |  |  |  | 
N=C(N)NCCCCCCCCNC(=N)N.O=S(=O)(O)O | >2608 | 0.106 µM |  |  | > 276 µM |  |  | 
CCC(=O)N(CCCCCCCCCCCCN/C(=N/C(=O)OC(C)(C)C)NC(=O)OC(C)(C)C)C1CCN(CCc2ccccc2)CC1 | 18 | 0.41 µM | 5.2 µM | 5.78 µM | 7.54 µM |  | <3 | 
CCC(=O)N(CCCCCCCCCCCCNC(=O)OC(C)(C)C)C1CCN(CCc2ccccc2)CC1 |  | 1.32 µM | 8.07 µM | 6.2 µM | 13.8 µM |  | <3 | 
CCC(=O)N(CCN/C(=N/C(=O)OC(C)(C)C)NC(=O)OC(C)(C)C)C1CCN(CCc2ccccc2)CC1 |  | 1.85 µM | 36.8 µM | 19.1 µM | 35.6 µM |  |  | 
CC(C)(C)OC(=O)NCCCCCCCCCNC1CCN(CCc2ccccc2)CC1 | 16 | 0.36 µM | 3.73 µM | > 67 µM | 6.05 µM | 48 | <3 | 
O=[N+]([O-])c1cccc(NC2CCN(CCc3ccccc3)CC2)c1 |  | 10.6 µM | 46.1 µM | 23.2 µM | 257 µM |  |  | 
CCC(=O)N(CCCCCCCCCNC(=O)OC(C)(C)C)C1CCN(CCc2ccccc2)CC1 |  | 1.43 µM | 11.7 µM | 34.8 µM | 16 µM |  |  | 
N=C(N)NCCCCCCNC(=N)N.O=S(=O)(O)O | >679 | 0.445 µM |  |  | > 302 µM |  |  | 
CC(C)(C)OC(=O)NCCCCCCNC1CCN(CCc2ccccc2)CC1 | 43 | 0.9 µM | 28.6 µM | > 74 µM | 39.3 µM | 36 |  | 
CC(C)(C)OC(=O)NCc1cccc(CNC2CCN(CCc3ccccc3)CC2)c1 |  | 1.66 µM | 17.3 µM | 78.1 µM | 111 µM | 219 |  | 
CCC(=O)N(CCCN/C(=N/C(=O)OC(C)(C)C)NC(=O)OC(C)(C)C)C1CCN(CCc2ccccc2)CC1 |  | 1.35 µM | > 53 µM | 31 µM | 80.7 µM |  |  | 
CCC(=O)N(CCCCCCN/C(=N/C(=O)OC(C)(C)C)NC(=O)OC(C)(C)C)C1CCN(CCc2ccccc2)CC1 | 29 | 0.85 µM | 23.2 µM | 13.2 µM | 24.9 µM |  |  | 
CCCCCCCCCCCCCNC(=N)N.O=S(=O)(O)O [AMINO(TRIDECYLAMINO)METHANIMINIUM HYDROGENSULFATE] | 2.4 | 7.98 µM |  |  | 19.6 µM |  |  | 
CC(C)(C)OC(=O)NCCCNC1CCN(CCc2ccccc2)CC1 |  | 2.08 µM | 55.4 µM | 68.9 µM | 129 µM |  |  | 
CC(C)(C)OC(=O)NCCNC1CCN(CCc2ccccc2)CC1 |  | 2.06 µM | 55.5 µM | 81.2 µM | 174 µM |  |  | 
CC(C)(C)OC(=O)NCCCCCNC1CCN(CCc2ccccc2)CC1 |  | 1.53 µM | 69 µM | > 77 µM | 95.6 µM |  |  | 
CC(C)(C)OC(=O)NCCCCCCCCNC1CCN(CCc2ccccc2)CC1 | 25 | 0.62 µM | 5.72 µM | > 69 µM | 15.5 µM | 130 | <3 | inactive
CC(C)(C)OC(=O)NCCCCNC1CCN(CCc2ccccc2)CC1 |  | 1.28 µM | 56.3 µM | > 80 µM | 155 µM |  |  | 
CC(C)(C)OC(=O)NCCCCCCCNC1CCN(CCc2ccccc2)CC1 | 42 | 0.77 µM | 11.9 µM | > 72 µM | 32.9 µM | 41 |  | 
N=C(N)NCCCCCCCCCNC(=N)N.O=S(=O)(O)O | >3162 | 0.084 µM |  |  | > 265 µM |  |  | 
